# pIC50, pKd: −log10 of the molar value.
# Columns and labels:
# Interleukin-2 = Interleukin-2 (Homo sapiens, UniProt P60568); assay: Inhibition of IL2-induced STAT5 phosphorylation in human NK92 cells incubated for 30 mins followed by IL-2 stimulation and measured after 1 hr by alphascreen assay
# Interleukin-15 [1] = biological target: T1, Interleukin-15 (Homo sapiens, UniProt P40933); assay: Inhibition of IL-15-induced STAT5 phosphorylation in human NK92 cells incubated for 30 mins followed by IL-15 stimulation and measured after 1 hr by alphascreen assay
# Interleukin-15 [2] = biological target: T1, Interleukin-15; assay: Binding affinity to recombinant human IL-15 assessed as dissociation constant by SPR analysis; settings: for pKd: read-out: Kd
# Summary of the method: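 IL-15 covalently immobilized on sensor chip; compounds flowed at increasing concentrations and binding monitored by surface plasmon resonance; Kd derived from direct interaction.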
# T1 sequence (P40933 whole entry): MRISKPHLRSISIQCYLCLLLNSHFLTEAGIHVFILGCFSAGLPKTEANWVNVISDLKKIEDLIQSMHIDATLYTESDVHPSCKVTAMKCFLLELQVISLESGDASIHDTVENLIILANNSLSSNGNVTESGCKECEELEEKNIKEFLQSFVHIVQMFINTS
# Interleukin-2, sequence (P60568 whole entry): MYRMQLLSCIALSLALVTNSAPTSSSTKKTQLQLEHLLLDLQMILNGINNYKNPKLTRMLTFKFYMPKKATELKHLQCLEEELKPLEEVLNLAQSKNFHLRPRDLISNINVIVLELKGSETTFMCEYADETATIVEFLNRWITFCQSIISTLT
pIC50 (Interleukin-2),pIC50 (Interleukin-15 [1]),pKd (Interleukin-15 [2]),Kd (Interleukin-15 [2]),Structure (SMILES)
< 4.52,< 4.52,,,CCOC(CCn1c(Cc2nn(C)c(=O)c3ccccc23)nnc1SCC(=O)Nc1ccc(Cl)cc1Cl)OCC
6.35,6.55,5.62,,Cn1nc(Cc2nnc(SCCCCCCCC(=O)Nc3ccc(Cl)cc3Cl)[nH]2)c2ccccc2c1=O
< 4.52,4.70,,Not Active,Cn1c(Cc2n[nH]c(=O)c3ccccc23)nnc1SCCCCCCCC(=O)Nc1ccc(Cl)cc1Cl
< 4.52,< 4.52,,,CN(C)CCCn1c(Cc2nn(C)c(=O)c3ccccc23)nnc1SCCCCCCCC(=O)Nc1ccc(Cl)cc1Cl
4.84,5.02,,,Cn1nc(Cc2nnc(SCCCCCCCC(=O)Nc3ccc(Cl)cc3Cl)n2CCC(=O)O)c2ccccc2c1=O
6.46,6.72,5.89,,Cn1c(Cc2nn(C)c(=O)c3ccccc23)nnc1SCCCCCCCC(=O)Nc1ccc(Cl)cc1Cl
< 4.52,< 4.52,,,Cn1c(Cc2nn(CCC(=O)O)c(=O)c3ccccc23)nnc1SCC(=O)Nc1ccc(Cl)cc1Cl
< 4.52,< 4.52,,,Cn1nc(Cc2nnc(SCC(=O)Nc3ccc(Cl)cc3Cl)n2CCC(=O)O)c2ccccc2c1=O
< 4.52,4.70,,,Cn1c(Cc2nn(CCC=O)c(=O)c3ccccc23)nnc1SCC(=O)Nc1ccc(Cl)cc1Cl
< 4.52,< 4.52,,,Cn1c(Cc2nn(CCCO[Si](C)(C)C(C)(C)C)c(=O)c3ccccc23)nnc1SCCCCCCCC(=O)Nc1ccc(Cl)cc1Cl
< 4.52,,,,Cn1c(Cc2nn(CCCO)c(=O)c3ccccc23)nnc1SCC(=O)Nc1ccc(Cl)cc1Cl
< 4.52,< 4.52,,,Cn1nc(Cc2nnc(SCCCCCCCC(=O)Nc3ccc(Cl)cc3Cl)n2CCCO[Si](C)(C)C(C)(C)C)c2ccccc2c1=O
< 4.52,< 4.52,5.41,,Cn1c(Cc2nn(CCCO)c(=O)c3ccccc23)nnc1SCCCCCCCC(=O)Nc1ccc(Cl)cc1Cl
5.07,5.38,,,Cn1nc(Cc2nnc(SCC(=O)Nc3ccc(Cl)cc3Cl)n2CCC=O)c2ccccc2c1=O
< 4.52,< 4.52,,,CN(C)CCCn1nc(Cc2nnc(SCC(=O)Nc3ccc(Cl)cc3Cl)n2C)c2ccccc2c1=O
< 4.52,< 4.52,,,Cn1nc(Cc2nnc(SCCCCCCCC(=O)Nc3ccc(Cl)cc3Cl)n2CCCO)c2ccccc2c1=O
4.66,4.83,5.11,,Cn1c(Cc2nn(CCC=O)c(=O)c3ccccc23)nnc1SCCCCCCCC(=O)Nc1ccc(Cl)cc1Cl
5.11,5.35,,,Cn1c(Cc2nn(C)c(=O)c3ccccc23)nnc1SCC(=O)Nc1ccc(Cl)cc1Cl
,< 4.52,,,Cn1c(Cc2nn(CCC(=O)O)c(=O)c3ccccc23)nnc1SCCCCCCCC(=O)Nc1ccc(Cl)cc1Cl
6.02,6.15,5.23,,Cn1nc(Cc2nnc(SCCCCCCCC(=O)Nc3ccc(Cl)cc3Cl)n2CCC=O)c2ccccc2c1=O
< 4.52,< 4.52,,,Cn1nc(Cc2nnc(SCC(=O)Nc3ccc(Cl)cc3Cl)n2CCCO)c2ccccc2c1=O
< 4.52,< 4.52,,,CN(C)CCCn1nc(Cc2nnc(SCCCCCCCC(=O)Nc3ccc(Cl)cc3Cl)n2C)c2ccccc2c1=O
< 4.52,,,,Cn1c(Cc2nn(CCC3OCCO3)c(=O)c3ccccc23)nnc1SCC(=O)Nc1ccc(Cl)cc1Cl
7.10,7.30,5.46,,Cn1c(Cc2nn(C)c(=O)c3ccccc23)nnc1SCCCCCCCC(=O)Nc1ccc(C(=O)c2ccccc2)cc1
